Measured values reported in PubChem BioAssay AID493180 (Broad Institute, 2011).
Several values for one entry are separate records, joined by “and”; a condition that tells them apart may be missing. Equal values may be shown once. Activity calls are given as the source filed them.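 How the source made its calls: active means fitted curve reaching 40% activation at or below the top valid tested dose; inactive means the rest, or activity counter to the expected direction.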

Tested on: U2OS HRE-luciferase reporter, luminescence, HIF pathway activation
Test: HRE-driven luciferase induction, U2OS – cell-based, luminescence, dry powder, set 3, dose response (AID 493180)
Conditions: not given
Outline: (§1)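 material = U2OS 3xHRE-luciferase reporter cells | compound = 8-point series in 3-fold steps, 7.5 mM top stock | detection = Steady-Glo luminescence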
For `CC(C)(C)OC(=O)N1CCN(Cc2ccc(O)c3ncccc23)CC1`, the AC40 was > 4.6 µM (inactive).
In the case of `Oc1ccc(CNC2Cc3ccccc3C2)c2cccnc12`, the AC40 is reported as > 38 µM (inactive).
In the case of `CC(C)(C)CCNc1nc(-c2ccccn2)nnc1-c1ccccc1`, the AC40 is reported as 3.2 µM and 1.8 µM.
`Cc1cccc(CNc2nc(-c3ccccn3)nnc2-c2ccccc2)c1` showed an AC40 of 4.5 µM.
With `Oc1ccc(CN2CCC3CCCCC3C2)c2cccnc12` (stereo not drawn) the AC40 was 34.8 µM.
`c1ccc(-c2nnc(-c3ccccn3)nc2NCc2ccccn2)cc1` gave an AC40 of 22 µM.
For `c1ccc(-c2nnc(-c3ccccn3)nc2NCc2cccnc2)cc1`, the AC40 was 16.3 µM.
Work on `c1ccc(-c2nnc(-c3ccccn3)nc2NCCc2ccccn2)cc1` yielded an AC40 of 12.5 µM.
With `O=C(NCCN1CCOCC1)c1cc(-c2ccccc2)on1` the AC40 was > 38 µM (inactive).
For `c1ccc(-c2cnc(Nc3nc(-c4ccccn4)nnc3-c3ccccc3)s2)cc1`, the AC40 was > 4.6 µM (inactive).
`c1ccc(-c2nnc(Nc3nc(-c4ccccn4)nnc3-c3ccccc3)s2)cc1` gave an AC40 of 25.3 µM.
With `O=C(c1cc(-c2ccccc2)on1)N1CCC(CO)CC1` the AC40 was > 4.6 µM (inactive).
Work on `Cc1ccc(CNc2nc(-c3ccccn3)nnc2-c2ccccc2)cc1` yielded an AC40 of 3.58 µM.
With `OCC1CCN(Cc2ccc(O)c3ncccc23)CC1` the AC40 was > 4.6 µM (inactive).
`Oc1ccc(CN2CCc3ccccc3C2)c2cccnc12` showed an AC40 of 14.1 µM.
With `O=C(NCCN1CCCCC1)c1cc(-c2ccccc2)on1` the AC40 was 2.5 µM.
With `c1ccc(-c2nnc(-c3ccccn3)nc2N2CCC(N3CCOCC3)CC2)cc1` the AC40 was 7.47 µM.
In the case of `C[C@@H](Nc1nc(-c2ccccn2)nnc1-c1ccccc1)c1ccccc1`, the AC40 is reported as 5.22 µM.
Work on `CN(C)c1nc(-c2ccccn2)nnc1-c1ccccc1` yielded an AC40 of 12.9 µM.
With `O=C(Nc1nc(-c2ccccc2)cs1)c1cc(-c2ccccc2)on1` the AC40 was > 4.6 µM (inactive).
For `O=C(NCCCO)c1cc(-c2ccccc2)on1`, the AC40 was > 38 µM (inactive).
In the case of `Cc1cccc(Nc2nc(-c3ccccn3)nnc2-c2ccccc2)n1`, the AC40 is reported as 14.2 µM.
`C=CCNc1nc(-c2ccccn2)nnc1-c1ccccc1` gave an AC40 of 7.74 µM.
For `O=C(Nc1cn2ccccc2n1)c1cc(-c2ccccc2)on1`, the AC40 was > 4.6 µM (inactive).
With `O=C(NCCCN1CCOCC1)c1cc(-c2ccccc2)on1` the AC40 was > 38 µM (inactive).
Compound `COc1cccc(CNc2nc(-c3ccccn3)nnc2-c2ccccc2)c1` has an AC40 of 2.83 µM.
In the case of `c1ccc(-c2nnc(-c3ccccn3)nc2Nc2nc3ccccc3s2)cc1`, the AC40 is reported as 5.89 µM.
With `CC(C)(C)c1ccc(CNc2nc(-c3ccccn3)nnc2-c2ccccc2)cc1` the AC40 was 2.15 µM.
`c1ccc(-c2ccc(CNc3nc(-c4ccccn4)nnc3-c3ccccc3)cc2)cc1` gave an AC40 of 1.09 µM.
In the case of `CN1CCN(c2nc(-c3ccccn3)nnc2-c2ccccc2)CC1`, the AC40 is reported as 21.7 µM.
For `OCCCNc1nc(-c2ccccn2)nnc1-c1ccccc1`, the AC40 was 22.2 µM.
With `COc1ccc(CNc2nc(-c3ccccn3)nnc2-c2ccccc2)cc1` the AC40 was 3.7 µM.
Work on `Clc1cccc(CNc2nc(-c3ccccn3)nnc2-c2ccccc2)c1` yielded an AC40 of 2.21 µM.
Compound `c1ccc(-c2nnc(-c3ccccn3)nc2N2CCN(c3ccncc3)CC2)cc1` has an AC40 of 4.63 µM.
In the case of `O=C(NCCCn1ccnc1)c1cc(-c2ccccc2)on1`, the AC40 is reported as 28.9 µM.
Compound `CC(Nc1nc(-c2ccccn2)nnc1-c1ccccc1)c1ccccc1` (stereo not drawn) has an AC40 of 1.94 µM.
For `O=C(Nc1nc2ccccc2s1)c1cc(-c2ccccc2)on1`, the AC40 was > 1.5 µM (inactive).
`c1ccc(-c2nnc(-c3ccccn3)nc2N2CCC(c3ccccc3)C2)cc1` (stereo not drawn) showed an AC40 of 2.54 µM.
With `C[C@H](Nc1nc(-c2ccccn2)nnc1-c1ccccc1)C1CCCCC1` the AC40 was 2.59 µM.
Compound `c1ccc(-c2nnc(-c3ccccn3)nc2NCC2CC2)cc1` has an AC40 of 7.63 µM.
Compound `c1ccc(-c2nnc(-c3ccccn3)nc2NCCN2CCOCC2)cc1` has an AC40 of 15.3 µM.
Work on `OCC1CCN(c2nc(-c3ccccn3)nnc2-c2ccccc2)CC1` yielded an AC40 of 21.1 µM.
Compound `Cn1c(-c2ccccc2)cnc1Nc1nc(-c2ccccn2)nnc1-c1ccccc1` has an AC40 of 5.83 µM.
`C[C@@H](Nc1nc(-c2ccccn2)nnc1-c1ccccc1)C1CCCCC1` showed an AC40 of 5.21 µM.
For `CCCCNC(=O)c1cc(-c2ccccc2)on1`, the AC40 was > 38 µM (inactive).
`c1ccc(-c2nnc(-c3ccccn3)nc2NCCCN2CCOCC2)cc1` gave an AC40 of 7.33 µM.
With `c1ccc(-c2nnc(-c3ccccn3)nc2NCC2CCCCC2)cc1` the AC40 was 3.5 µM.
Compound `Cc1ccc(Nc2nc(-c3ccccn3)nnc2-c2ccccc2)cn1` has an AC40 of 13.6 µM.
For `O=C(c1cc(-c2ccccc2)on1)N1CCc2cccnc21`, the AC40 was > 4.6 µM (inactive).
For `Cc1ccc(CNc2nc(-c3ccccn3)nnc2-c2ccccc2)cc1C`, the AC40 was 2.12 µM.
For `c1ccc(-c2cccc(CNc3nc(-c4ccccn4)nnc3-c3ccccc3)c2)cc1`, the AC40 was 1 µM.
For `COc1ccccc1N1CCN(Cc2ccc(O)c3ncccc23)CC1`, the AC40 was > 38 µM (inactive).
Work on `c1ccc(-c2nnc(-c3ccccn3)nc2N2CCC(C3CCCCC3)C2)cc1` (stereo not drawn) yielded an AC40 of 1.5 µM.
With `c1ccc(-c2nnc(-c3ccccn3)nc2Nc2cnc3ccccc3n2)cc1` the AC40 was 7.45 µM.
For `O=C(c1cc(-c2ccccc2)on1)N1CCC(N2CCOCC2)CC1`, the AC40 was > 4.6 µM (inactive).
Compound `O=C(NCCCCO)c1cc(-c2ccccc2)on1` has an AC40 of 12 µM.
Compound `c1ccc(CNc2nc(-c3ccccn3)nnc2-c2ccccc2)cc1` has an AC40 of 5.63 µM.
For `c1ccc(-c2nnc(-c3ccccn3)nc2NCC2CCOCC2)cc1`, the AC40 was 22.8 µM.
With `Cc1ccccc1CNc1nc(-c2ccccn2)nnc1-c1ccccc1` the AC40 was 5.58 µM.
With `c1ccc(-c2csc(Nc3nc(-c4ccccn4)nnc3-c3ccccc3)n2)cc1` the AC40 was 1.39 µM.
`O=C(NCC1CC1)c1cc(-c2ccccc2)on1` gave an AC40 of 31 µM.
For `O=C(Nc1ccc2ccccc2n1)c1cc(-c2ccccc2)on1`, the AC40 was > 4.6 µM (inactive).
`c1ccc(CCNc2nc(-c3ccccn3)nnc2-c2ccccc2)cc1` showed an AC40 of 2.69 µM.

Tested on: not listed separately
Test: as above
Conditions: U2OS HRE-luciferase reporter, luminescence, HIF pathway activation; at 38 µM (top of the series)
Outline: as §1
For `O=C(NCC1CCCCC1)c1cc(-c2ccccc2)on1`, the activation was 3.45% (inactive).
In the case of `Cc1ccccc1CNC(=O)c1cc(-c2ccccc2)on1`, the activation is reported as 1.28% (inactive).
With `O=C(NC1CCc2ccccc2C1)c1cc(-c2ccccc2)on1` (stereo not drawn) the activation was -0.627% (inactive).
For `O=C(NCc1ccccc1)c1cc(-c2ccccc2)on1`, the activation was 0.892% (inactive).
With `Cc1cccc(NC(=O)c2cc(-c3ccccc3)on2)n1` the activation was 1.4% (inactive).
In the case of `Oc1ccc(CN2CCc3ccccc3C2)c2cccnc12`, the activation is reported as 1.34% (inactive).
With `Cn1c(-c2ccccc2)cnc1NC(=O)c1cc(-c2ccccc2)on1` the activation was 0.636% (inactive).
For `CC(C)(C)CCNC(=O)c1cc(-c2ccccc2)on1`, the activation was 19.3% (inactive).
For `Cc1ccc(CNC(=O)c2cc(-c3ccccc3)on2)cc1`, the activation was -0.867% (inactive).
For `O=C(NC1Cc2ccccc2C1)c1cc(-c2ccccc2)on1`, the activation was 2.88% (inactive).
For `Oc1ccc(CN2CCC(Cc3ccccc3)CC2)c2cccnc12`, the activation was 22.2% (inactive).
With `Cc1cccc(CNC(=O)c2cc(-c3ccccc3)on2)c1` the activation was -1.13% (inactive).
With `Oc1ccc(CNC2CCc3ccccc32)c2cccnc12` (stereo not drawn) the activation was 11.5% (inactive).
For `CN1CCN(C(=O)c2cc(-c3ccccc3)on2)CC1`, the activation was -0.645% (inactive).
In the case of `CN(C)CCNC(=O)c1cc(-c2ccccc2)on1`, the activation is reported as 1.68% (inactive).
For `CC1CN(Cc2ccc(O)c3ncccc23)CC(C)O1` (stereo not drawn), the activation was 2.27% (inactive).
For `N#CC1(c2ccccc2)CCN(Cc2ccc(O)c3ncccc23)CC1`, the activation was 6.8% (inactive).
For `O=C(Nc1nnc(-c2ccccc2)s1)c1cc(-c2ccccc2)on1`, the activation was 0.329% (inactive).
In the case of `O=C(Nc1ncc2ccccc2n1)c1cc(-c2ccccc2)on1`, the activation is reported as 2.48% (inactive).
In the case of `Cc1ccc(NC(=O)c2cc(-c3ccccc3)on2)cn1`, the activation is reported as 1.37% (inactive).
For `O=C(c1cc(-c2ccccc2)on1)N1CCN(c2ccncc2)CC1`, the activation was -1.02% (inactive).
With `Cn1c(NC(=O)c2cc(-c3ccccc3)on2)nc2ccccc21` the activation was 0.384% (inactive).
In the case of `O=C(Nc1cnc2ccccc2c1)c1cc(-c2ccccc2)on1`, the activation is reported as 0.049% (inactive).
For `O=C(Nc1ncc(-c2ccccc2)o1)c1cc(-c2ccccc2)on1`, the activation was -0.837% (inactive).
With `O=C(c1cc(-c2ccccc2)on1)N1CCC(N2CCCC2)CC1` the activation was 0.044% (inactive).
